Assay results of several laboratories.
Protocols differ between the studies behind these lines.
Target: Adenosine receptor A2a (ADORA2A, Homo sapiens, UniProt P29274)
Read-out: ligand displacement
Method: radioligand

With `CNC(=O)[C@@]12C[C@@H]1[C@@H](n1cnc3c(NCc4cccc(C#CCCCc5cn(-c6ccc(F)c(N)c6)nn5)c4)nc(Cl)nc31)[C@H](O)[C@@H]2O` the Ki was 2.73 µM (cell membranes).
For `OC[C@@]12C[C@@H]1[C@@H](n1cnc3c(N[C@@H](C4CCC4)C4CC4)nc(I)nc31)[C@H](O)[C@@H]2O`, the Ki was 3.08 µM.
`c1coc(-c2nc3cc(CCN4CCCCC4)ccc3o2)c1` gave a Ki of 7 µM (cell membranes).
For `Nc1nc(-c2ccccc2Cl)nn1C(=O)CCc1ccccc1`, the Ki was 0.63 µM (cell membranes).
`CCNC(=O)C1OC(n2cnc3c(N)nc(NN=CC4CCC=CO4)nc32)C(O)C1O` (centres unmarked) gave a Ki of 0.0233 µM.
The Ki of `Nc1nc(I)nc2c1ncn2[C@H]1[C@H](O)[C@H](O)[C@]2(CCl)C[C@H]12` is reported as 5.35 µM.
The Ki of `CC(C)CN1CCCn2c1nc1c2c(=O)n(C)c(=O)n1C` is reported as 0.93 µM (cell membranes).
`CNC(=O)c1csc(Nc2cccc(C)n2)n1` has a Ki of 7.1 µM (cell membranes).
`CCCCCCN1CCCn2c1nc1c2c(=O)n(C)c(=O)n1C` has a Ki of 2.07 µM (cell membranes).
The Ki of `Cc1cccc(-c2nc(N)n(C(=O)CCc3ccccc3)n2)c1` is reported as 0.25 µM (cell membranes).
With `c1coc(-c2nc3cc(CCN4CCOCC4)ccc3o2)c1` the Ki was 11 µM (cell membranes).
